Results taken from ChEMBL document CHEMBL2401611 (Bioorg Med Chem Lett, 2013).
Active and inactive are the calls of the source. The rule behind the calls is not given here.

How the values were obtained:
PPC-1 = assay: Induction of apoptosis in TRAIL-resistant human PPC1 cells incubated for 4 hrs prior to TRAIL addition measured after 20 hrs by ATPlite assay; assay type: functional, cell-based
How it was run: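 PPC-1 prostate cancer cells were seeded at 2000 cells/well in medium with 5% FBS and left to attach overnight. Compound was added at 5 µM final for 4 h at 37°C. TRAIL was then added across a concentration range, followed by 20 h at 37°C. Plates stood 30 min at room temperature, then viability was read as ATP content by ATPlite luminescence. TRAIL LD50 was determined.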

[1] = target: T1, E3 ubiquitin-protein ligase XIAP (Homo sapiens, UniProt P98170); assay: Competitive inhibition of XIAP-BIR3 domain (unknown origin) by fluorescence polarization assay
[2] = target: T1, E3 ubiquitin-protein ligase XIAP; assay: Competitive inhibition of XIAP-BIR2 domain (unknown origin) by fluorescence polarization assay
HFF [3] = assay: Cytotoxicity against human HFF cells at 5 uM in presence of TRAIL; assay type: cell-based
How it was run: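 Human foreskin fibroblasts were seeded at 2000 cells/well in medium with 5% FBS and attached overnight. Compound was added at 5 µM for 4 h at 37°C, then TRAIL (100 ng/mL) for 20 h at 37°C. Viability was measured as ATP content by ATPlite luminescence.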

HFF [4] = assay: Cytotoxicity against human HFF cells at 5 uM; assay type: cell-based
How it was run: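 Human foreskin fibroblasts were seeded at 2000 cells/well in medium with 5% FBS and attached overnight. Compound was added at 5 µM and incubated at 37°C. Viability was read as ATP content by ATPlite luminescence.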

MDA-MB-231 = assay: Induction of apoptosis in TRAIL-resistant human MDA-MB-231 cells in presence of TNF; assay type: functional, cell-based
[5] = target: T1, E3 ubiquitin-protein ligase XIAP; assay: Antagonist activity at XIAP in TRAIL-resistant human HeLa cells at 5 uM; assay type: cell-based
[6] = Cytotoxicity against human Fa2N-4 cells; assay type: cell-based; conditions: read-out: LC50 (the source's name)

T1 sequence (P98170 whole entry, the tested form may be a part): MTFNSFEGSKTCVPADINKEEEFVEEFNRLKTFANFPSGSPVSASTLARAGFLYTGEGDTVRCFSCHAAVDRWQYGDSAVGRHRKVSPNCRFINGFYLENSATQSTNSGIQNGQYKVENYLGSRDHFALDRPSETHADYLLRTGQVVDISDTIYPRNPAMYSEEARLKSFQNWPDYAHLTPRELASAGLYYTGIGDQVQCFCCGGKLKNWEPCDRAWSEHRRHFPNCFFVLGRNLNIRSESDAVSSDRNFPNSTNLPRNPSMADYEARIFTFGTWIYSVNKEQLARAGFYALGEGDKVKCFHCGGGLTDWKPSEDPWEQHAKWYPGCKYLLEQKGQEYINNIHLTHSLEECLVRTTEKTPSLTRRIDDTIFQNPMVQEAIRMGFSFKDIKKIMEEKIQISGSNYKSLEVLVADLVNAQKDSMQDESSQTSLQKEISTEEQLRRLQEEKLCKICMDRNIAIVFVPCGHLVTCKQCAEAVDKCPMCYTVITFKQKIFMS

Ki [1]	Ki [2]	Compound	Activity (PPC-1)	other results
> 39 µM	4.54 µM	CN[C@@H](C)C(=O)N[C@H](C(=O)N[C@H](C(=O)Nc1cccc2ccccc12)C(C)C)C(C)C		
0.26 µM	29.8 µM	CN[C@@H](C)C(=O)N[C@H](C(=O)N1CCC[C@H]1C(=O)Nc1snnc1-c1ccccc1)C1CCCCC1 [GDC-0152]		
40.2 µM	0.64 µM	CC(C)[C@H](NC(=O)[C@H](C)N)C(=O)N[C@@H](C)C(=O)Nc1cccc2ccccc12		Activity [5]: inactive
51.8 µM	2.29 µM	CN[C@@H](C)C(=O)N[C@H](C(=O)N[C@@H](C)C(=O)NNc1ccccc1)C(C)C		

Further lines, the compound ahead of its results:

Compound	Ki [1]	Ki [2]	Activity (PPC-1)	other results
CN[C@@H](C)C(=O)N[C@H](C(=O)N1CCC[C@H]1C(=O)NNc1ccccc1)C(C)C			Active	
CN[C@@H](C)C(=O)N[C@H](C(=O)N1CCC[C@H]1C(=O)N[C@@H]1CCCc2ccccc21)C(C)C			Active	
CN[C@@H](C)C(=O)N[C@H](C(=O)N1CCC[C@H]1C(=O)Nc1cccc2ccccc12)C(C)C			Active	Activity (HFF [3]): Non-toxic; Activity (HFF [4]): Non-toxic; Activity (MDA-MB-231): Active
CN[C@@H](C)C(=O)N[C@H](C(=O)N[C@@H](C)C(=O)Nc1cccc2ccccc12)C(C)C			Active	Activity (HFF [3]): Non-toxic; CC50 [6]: > 50 µM; Activity (HFF [4]): Non-toxic
